RGS4 inh: human RGS4 inhibition. hit rate 0.45% among 310,000. HEK293 M3R/RGS4 inducible, Fluo-4 calcium flux; stronger effect = higher value; triggered by carbachol at its EC20. AID 463165. B-score at 10 µM. P49798;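 active means B-score, a plate-corrected calcium signal, over three deviations above library mean, with baseline fluorescence within five deviations of library mean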;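 further: RGS4 expression induced by doxycycline in cells with stable M3 receptor; B-score is computed from the integrated fluorescence ratio over baseline after carbachol; higher B-score means a larger calcium signal and so more RGS4 inhibition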
Target sequence (P49798 whole entry, looked up): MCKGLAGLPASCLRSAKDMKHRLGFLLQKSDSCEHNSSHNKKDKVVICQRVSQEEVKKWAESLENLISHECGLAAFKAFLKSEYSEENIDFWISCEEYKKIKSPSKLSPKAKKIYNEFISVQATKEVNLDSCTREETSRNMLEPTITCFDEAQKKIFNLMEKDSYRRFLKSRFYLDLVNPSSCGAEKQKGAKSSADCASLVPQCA
MrgX1 allo act: allosterically activates human MrgX1 receptor signaling; B-score at 10 µM; Q96LB2; MrgX1-HEK293, Fluo-4 calcium flux, FDSS; stronger effect = higher value; hit rate 0.63% among 310,000; AID 588675;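 active means plate-corrected calcium response at least 3 library SD above typical, normal starting fluorescence, not activating the receptor alone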;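 further: compound read alongside a low EC10 to EC30 dose of BAM8-22 agonist; peak minus trough fluorescence over baseline measured at the second addition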
Target sequence (Q96LB2 whole entry, looked up): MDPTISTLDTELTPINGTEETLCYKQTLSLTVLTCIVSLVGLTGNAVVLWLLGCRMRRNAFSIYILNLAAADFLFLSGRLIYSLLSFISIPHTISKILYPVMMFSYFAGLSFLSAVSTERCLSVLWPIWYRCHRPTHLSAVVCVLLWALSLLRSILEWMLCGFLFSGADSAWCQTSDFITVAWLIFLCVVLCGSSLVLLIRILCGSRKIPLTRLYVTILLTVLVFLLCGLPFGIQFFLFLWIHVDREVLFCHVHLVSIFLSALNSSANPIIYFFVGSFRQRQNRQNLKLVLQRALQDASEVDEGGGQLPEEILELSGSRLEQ
MrgX1 antagonist: antagonists of human MrgX1 receptor. Q96LB2. MRGX1-HEK293 calcium flux, Fluo-4, BAM8-22 antagonism; stronger effect = lower value. B-score at 10 µM. hit rate 1.3% among 310,000. AID 588676;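 active means calcium-response B-score plate-corrected more than 3 library SD below zero, starting fluorescence within 5 deviations, no agonist response on first addition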;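 further: peak minus trough fluorescence over baseline after final BAM8-22 challenge near maximal dose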
MrgX1 agonist: agonists of human MrgX1 receptor. MrgX1-HEK293 cells, Fluo-4 calcium fluorescence, agonist mode; stronger effect = higher value. B-score at 10 µM. hit rate 0.44% among 310,000. AID 588627;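 active means calcium response B-score plate-corrected fluorescence ratio at least 3 library SD, with starting fluorescence B-score inside 5 SD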
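Material: MrgX1-expressing HEK293 cells / Dosing: compound as first of three additions / Incubation: overnight seeding, then 1 h dark dye loading / Signal: Fluo-4 NW calcium fluorescence / Evaluation: B-scored fluorescence response ratio / Benchmarks: positive and negative control wells on each plate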
RGS4 pot: RGS4 potentiation or activation; hit rate 0.92% among 310,000; HEK293 M3R/inducible RGS4, carbachol calcium flux Fluo4; stronger effect = lower value; B-score at 10 µM;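 active means B-score of the integrated calcium signal more than 4 SD below the library mean, with starting fluorescence not abnormally high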;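 further: negative B-score means reduced calcium response which marks RGS4 activation or potentiation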
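Assay system: Inducible-RGS4 HEK293 cells carrying M3 receptor | Schedule: Compound preincubation 20 min at room temperature before agonist | Signal: Kinetic calcium fluorescence imaging with Fluo4-AM dye, 2 µM | Read-out basis: B score from integrated fluorescence ratio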
MrgX1 allo conf: human MrgX1 positive allosteric modulation, re-confirmation | shares compounds with MrgX1 allo act | MrgX1-HEK293, Fluo-4 calcium fluorescence, FDSS | activation (ratio percentage), % at 10 µM | hit rate 13% among 1,200 | AID 602413;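 active means ratio at least 3 SD above the weak peptide control, stable starting fluorescence, no direct agonism earlier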;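 further: compound followed by low BAM8-22 agonist challenge near EC20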
HEK293 Ca flux: counter-screen for MrgX1 antagonists: effect in parental HEK293 cells. shares compounds with MrgX1 antagonist. Fluo-4 calcium fluorescence, FDSS. fluorescence ratio F(max-min)/F0 at 10 µM. hit rate 2% among 4,000;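 active means duplicate-averaged calcium fluorescence ratio at least three times the standard deviation of buffer wells, a nonspecific response in parental cells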
HEK293 Ca counter: counter-screen for MrgX1 allosteric activators: effect in parental HEK293 cells; parental HEK293 calcium flux, Fluo-4 fluorescence ratio; stronger effect = higher value; fluorescence ratio F(max-min)/F0 at 10 µM; hit rate 0.4% among 4,000; shares compounds with MrgX1 antagonist; AID 624114;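 active means calcium fluorescence ratio, averaged over duplicates, at least 3 SD of the buffer-well ratio, meaning a nonspecific response in receptor-free cells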;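 further: untransfected parental HEK293 lacking MrgX1 used as counterscreen for MrgX1 allosteric activators; fluorescence change taken during the second addition on a kinetic imager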
HEK293 Ca cntr2: counter-screen for MrgX1 activators: effect in parental HEK293 cells; AID 624115; shares compounds with MrgX1 antagonist; Fluo-4 calcium fluorescence (FDSS); stronger effect = higher value; hit rate 8.7% among 4,000; fluorescence ratio F(max-min)/F0 at 10 µM;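 active means calcium fluorescence ratio at least three times the spread of buffer wells, meaning a non-specific response in parental cells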
Hits are given with their value; 0 = inactive; - = no result given. Most compounds without a hit are left out; they make up all but 3.5% or so of the library.

SMILES	RGS4 inh	MrgX1 allo act	MrgX1 antagonist	MrgX1 agonist	RGS4 pot	MrgX1 allo conf	HEK293 Ca flux	HEK293 Ca counter	HEK293 Ca cntr2
NS(=O)(=O)c1ccc(NC(=O)COc2cccc3ccccc23)cc1	0	0	0	0	0	-	-	-	-
Cc1ccc(NC(=O)CN(C)S(=O)(=O)c2cccc3nsnc23)cc1C	0	0	0	0	0	-	-	-	-
Cc1ccc(-n2c(COc3cccc(C)c3)n[nH]c2=S)cc1	0	11	0	0	0	0	0	0	0
O=C(COC(=O)c1ccc(Cl)c(S(=O)(=O)N2CCCCC2)c1)NCC1CCCO1 (stereo not given)	0	0	0	0	0	-	-	-	-
CC(C)(C)c1ccc(-n2ncc3c2CCCC3NC(=O)CN2CCCC2=O)cc1 (stereo not given)	0	13	0	0	0	0	0	0	0
O=C1C(=O)N(CCN2CCOCC2)C(c2ccncc2)/C1=C(/O)c1ccc2c(c1)OCO2 (stereo not given)	0	7.7	0	0	0	0	0	0	0
O/N=C(\c1ccccc1)c1nccc2ccccc12	0	0	0	0	0	-	-	-	-
Cc1ccc(Nc2nnc(SCC3CCCCO3)s2)cc1 (stereo not given)	0	8.55	0	0	0	0	0	0	0
c1ccc2nc(-c3nccs3)ccc2c1	0	6.5	0	0	0	0	0	0	0
Cc1ccccc1-n1ncc2c1CC(C)(C)CC2NC(=O)c1snnc1C (stereo not given)	0	10	0	0	0	7.8%	0	0	0
Cc1cccn2c(CNCCc3ccco3)c(C(=O)N3CCOCC3)nc12	0	-	-	-	0	-	-	-	-
COC(=O)c1ccccc1NC(=O)c1ccccc1N(C)S(C)(=O)=O	0	10	0	0	0	0	0	0	0
CC(Cc1cccs1)NC(=O)CCCn1nnnc1CN1CCOCC1 (stereo not given)	0	0	0	0	0	-	-	-	-
Cc1nnc(N2C(=O)C(O)=C(C(=O)c3ccco3)C2c2ccc(F)cc2)s1 (stereo not given)	0	0	0	0	0	-	-	-	-
CCOc1ccccc1NC(=O)c1ccccc1NS(C)(=O)=O	0	23	0	0	0	79%	0	0	0
CC1(C)c2ccccc2-c2nc3ccccc3cc2C1O (stereo not given)	0	9.6	0	0	0	0	0	0	0
CCCCC(=O)Nc1ccccc1CC	0	0	0	0	0	-	-	-	-
CC(NC(=O)/C(C#N)=C/c1ccco1)c1ccccc1 (stereo not given)	0	0	0	0	0	-	-	-	-
COc1ccccc1NS(=O)(=O)c1cccc(NC(=O)c2[nH]c(C)c(C(C)=O)c2C)c1	0	7.45	0	0	0	0	0	0	0
Cc1ccc(C)c(S(=O)(=O)N2CCN(C(=O)Cc3ccccc3)CC2)c1	0	0	0	0	0	-	-	-	-
CC(Nc1ccc(Cl)cc1)C(=O)NN (stereo not given)	0	0	0	0	0	-	-	-	-
CC(=O)c1c(C)[nH]c(C(=O)/C(C#N)=C/c2cccc(C)c2)c1C	0	0	0	0	0	-	-	-	-
Cc1ccc(OCc2n[nH]c(=S)n2-c2ccc(Br)cc2)cc1	0	7.6	0	0	0	0	0	0	0
CCCCC1NC(=S)N(C2CCCCC2)C1=O (stereo not given)	0	0	0	0	0	-	-	-	-
CSc1ncccc1C(=O)NC1CC(C)(C)Cc2c1cnn2-c1ccccc1C (stereo not given)	0	17	0	0	0	0	0	0	0
SMILES	RGS4 inh	MrgX1 allo act	MrgX1 antagonist	MrgX1 agonist	RGS4 pot	MrgX1 allo conf	HEK293 Ca flux	HEK293 Ca counter	HEK293 Ca cntr2
CCn1ncc(/C=N\NC(=O)c2ccc3c(c2)c(C)c(C)n3Cc2ccccc2)c1C	0	0	0	0	0	-	-	-	-
COc1c(Cl)cccc1-c1cn2ccc(C)cc2n1	0	15	0	0	0	0	0	0	0
COc1cccc(-c2nc(COc3ccc(Cl)cc3Cl)no2)c1	0	0	0	0	0	-	-	-	-
Cc1cc(C)n(/N=C/c2cc(Cl)cc(Cl)c2O)c(=O)c1	0	21.1	0	0	0	0	0.426	0	76.7
O=C(Cn1c(NCCO)nc2ccccc21)c1ccccc1	0	7.3	0	0	0	0	0	0	0
COc1cccc(NC(=O)COc2ccc(C)cc2)c1	-	0	0	0	-	-	-	-	-
Cc1ccc(Oc2ncnc3sccc23)cc1	0	17	0	0	0	2.5%	0	0	0
CCCCOc1ccccc1NC(=O)CSc1nnnn1C(C)(C)C	0	22	0	0	0	0	0	0	0
CC1CCN(CCCCOc2ccc(Cl)cc2)CC1	0	0	0	0	0	-	-	-	-
COc1ccc(NC(=O)c2c(N)cnn2C)cc1	0	0	0	0	0	-	-	-	-
CC(=O)Cc1nsc(NC(=O)c2ccc(-c3cccc(Cl)c3)o2)n1	0	12.9	0	0	0	14.9%	0	0	0
CCOC(=O)c1ccc(NC(=S)N2CCCC(C(=O)N3CCCC3)C2)cc1 (stereo not given)	0	0	0	0	0	-	-	-	-
Nc1nc(SCC(=O)Nc2ccccc2C(F)(F)F)[nH]c(=O)c1-c1ccccc1	0	0	0	0	0	-	-	-	-
Cc1ccc(C(c2sc3nc(C)nn3c2O)N2CCN(CCO)CC2)cc1 (stereo not given)	0	0	0	0	0	-	-	-	-
Cc1cccc(NS(=O)(=O)c2ccc(C)c(C(=O)OCC(=O)Nc3cc(C)on3)c2)c1	0	0	0	0	0	-	-	-	-
O=C(Nc1nc(-c2cccs2)c(C(=O)C(F)(F)F)s1)c1ccco1	0	7.6	0	0	0	0	0	0	0
CSc1nnc(-c2ccccc2N=Cc2c(C)[nH]n(-c3ccc4ccccc4c3)c2=O)c(=O)[nH]1	0	12	0	0	0	0	0	0	0
C#CCOCCOCCOCCNc1nc(N2CCN(C(=O)CCCCCCCCCCNC(=O)[C@@H](CCC(=O)O)n3cc(CCCCCN)nn3)CC2)nc(N2CCN(C(=O)CCCCCCCCCCNC(=O)[C@H](CO)n3cc(CCCCCN)nn3)CC2)n1	-	0	0	0	-	-	-	-	-
CC(C)n1c(CN(C)Cc2ccccc2)nc2c1c(=O)n(C)c(=O)n2C	0	7.8	0	0	0	13%	0	0	0
COc1cc(C(=O)NNC(=O)c2cccn2C)cc(OC)c1OC	0	0	0	0	0	-	-	-	-
Cc1ccccc1NS(=O)(=O)c1ccc(NC(=O)c2ccco2)cc1	0	11	0	0	0	0	0	0	0
O=C(Nc1nc2c(F)cc(F)cc2s1)c1ccco1	0	16	0	0	0	0	0	0	0
Cc1ccc(-c2cc(-c3n[nH]c(=S)n3C)c3ccccc3n2)cc1	0	11	0	0	0	0	0	0	0

Compound activity from PubChem.
